The values that follow come from ChEMBL document CHEMBL2417455, “Design, synthesis and biological evaluation of new aryl thiosemicarbazone as antichagasic candidates” (Eur J Med Chem, 2013).

Data set [1] addresses Cruzipain (Trypanosoma cruzi) (UniProt P25779). Description: Inhibition of Trypanosoma cruzi cruzain expressed in Escherichia coli DH5-alpha using Bz-Phe-Arg-AMC as substrate at 10 uM preincubated for 5 mins followed by substrate addition measured for 5 mins by spectrofluorimetric analysis relative to control. In a few lines:
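Recombinant cruzain at 0.23 nM in pH 6.5 buffer (50 mM Na2PO4, 2.5 mM EDTA), preincubated 5 min with or without inhibitor at a single 10 µM concentration. Bz-Phe-Arg-AMC was then added (stock 170 µM). Fluorescence was read at ex 380/em 460 nm, 37 °C, under magnetic stirring, for 5 min. Triplicate measurements.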

The test system of data set [2] is Trypanosoma cruzi. As to the kind of experiment: Trypanocidal activity against epimastigote stage of Trypanosoma cruzi Y at 5 ug/mL after 72 hrs by MTT assay relative to control. Format: functional. The essentials: (§1)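 Log-phase (7-day) Y-strain epimastigotes at 10⁷/mL in LIT medium with 10% fetal calf serum were exposed to DMSO-dissolved compound at 100, 50, 25, 10, 5, 2.5 and 1 µg/mL for 72 h at 28 °C. MTT-PMS was added for 75 min in the dark, then 10% SDS for 30 min. OD was read at 595 nm and percent death determined. IC50 by linear regression of OD. Triplicates, Probit analysis.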

Data set [3] has as its system Trypanosoma cruzi. As to the kind of experiment: Trypanocidal activity against epimastigote stage of Trypanosoma cruzi Y after 72 hrs by MTT assay. Format: functional, organism-based. In a few lines:
as §1

The subject of data set [4] is Trypanosoma cruzi. As to the kind of experiment: Trypanocidal activity against epimastigote stage of Trypanosoma cruzi Y at 50 ug/mL after 72 hrs by MTT assay relative to control. Type of data set: functional. In a few lines:
as §1

The test system of data set [5] is Mus musculus. As to the kind of experiment: Mutagenicity in Swiss albino mouse at 100 mg/kg after 30 hrs by micronucleus test. Type of data set: toxicity, organism-based. Set-up: dose 100 mg/kg. To be noted: in vivo. In a few lines: (§2)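 Swiss albino mice (~30 g) were dosed by gavage at 50, 100 or 250 mg/kg bwt. Negative control received 1% CMC/0.2% Tween 40 aqueous solution by gavage; a water-only group set basal frequency. Tail blood was taken 30 h after treatment onto acridine orange slides and held ≥24 h at -20 °C in the dark. Micronuclei were counted per 1,000 reticulocytes per animal by fluorescence microscopy. Values are arithmetic means compared by one-way ANOVA/Tukey (P < 0.05).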

In data set [6] the test system is Mus musculus. As to the kind of experiment: Mutagenicity in Swiss albino mouse at 250 mg/kg after 30 hrs by micronucleus test. Format: toxicity, organism-based. More on the design: dose 250 mg/kg. To be noted: in vivo. The essentials: as §2
The test system of data set [7] is Trypanosoma cruzi. As to the kind of experiment: Potency index, ratio of benznidazole IC50 to compound IC50 for epimastigote stage of Trypanosoma cruzi Y. Type of data set: functional.
Setting [8] is: Trypanosoma cruzi, Y, 72 h, read-out: IC50.

Activity calls are given as the source filed them. The rule behind the calls is not given here.

Cruzipain (Trypanosoma cruzi), sequence (P25779 123-467 limits assumed): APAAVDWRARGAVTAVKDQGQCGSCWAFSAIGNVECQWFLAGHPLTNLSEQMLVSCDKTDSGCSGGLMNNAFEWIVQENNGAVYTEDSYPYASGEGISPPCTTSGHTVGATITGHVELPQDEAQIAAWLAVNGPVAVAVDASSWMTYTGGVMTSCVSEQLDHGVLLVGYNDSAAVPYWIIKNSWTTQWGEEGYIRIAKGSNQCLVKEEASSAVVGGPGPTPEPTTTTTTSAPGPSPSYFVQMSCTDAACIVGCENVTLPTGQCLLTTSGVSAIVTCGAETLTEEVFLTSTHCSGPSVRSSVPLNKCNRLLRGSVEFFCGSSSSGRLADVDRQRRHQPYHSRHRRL

Turning to `C/C(=N\NC(N)=S)c1cccc([N+](=O)[O-])c1`, in data set [1], the inhibition is 5%. This compound registered an inhibition at 5 µg/mL with Trypanosoma cruzi [2] of 3%. Further, the IC50 in the data set with Trypanosoma cruzi [3] (setting [8]) was greater than 420 µM.

Take `NC(=S)N/N=C(\COC(=O)CCC(=O)O)c1ccc([N+](=O)[O-])cc1`: in data set [1], the inhibition worked out at 10%. In the data set on Trypanosoma cruzi [3] (setting [8]), the concentration for half-maximal inhibition (IC50) came out at 116 µM.

`C/C(=N\NC(N)=S)c1ccc(N)cc1` came in with an inhibition in data set [1] of 25%. Besides, in the data set on Trypanosoma cruzi [3] (setting [8]), the 50% inhibitory concentration (IC50) is greater than 480 µM.

Consider `NC/C(=N\NC(N)=S)c1cccc([N+](=O)[O-])c1`, for which the inhibition result in data set [1] was “inactive”. The compound further showed an inhibition at 50 µg/mL in the data set on Trypanosoma cruzi [4] of 3%. For the same compound, in the data set on Trypanosoma cruzi [3] (setting [8]), the IC50 is greater than 299 µM.

For `O=C(Cn1ccnc1[N+](=O)[O-])NCc1ccccc1` [BENZNIDAZOLE], in the data set with Mus musculus [5], the Activity result was “Toxic”. Further, the IC50 with Trypanosoma cruzi [3] (setting [8]) is 34.6 µM.

The compound `Br.NC/C(=N\NC(N)=S)c1ccc([N+](=O)[O-])cc1` had an inhibition in data set [1] of 20%. For the same compound, the Activity entry in the data set with Mus musculus [6] and in the data set on Mus musculus [5] was “Non-toxic” in each case. Moreover, the “Ratio IC50” value in the data set with Trypanosoma cruzi [7] turned out to be 5. The IC50 with Trypanosoma cruzi [3] (setting [8]) worked out at 6.3 µM.

Consider `NC/C(=N\NC(N)=S)c1ccccc1`, for which the inhibition entry in data set [1] is “inactive”. The 50% inhibitory concentration (IC50) in the data set with Trypanosoma cruzi [3] (setting [8]) is greater than 409 µM.

Take `C/C(=N\N=C(/N)S)c1ccccc1` [PHENYL(METHYL)THIOSEMICARBAZONE]: the inhibition entry in data set [1] was “inactive”. The concentration for half-maximal inhibition (IC50) in the data set on Trypanosoma cruzi [3] (setting [8]) worked out at 195 µM.

For `C/C(=N\NC(N)=S)c1ccc(N)c([N+](=O)[O-])c1`, in data set [1], the inhibition is 55%. In the data set with Trypanosoma cruzi [3], the IC50 entry is “Not Active”.

In data set [1], `NC(=S)N/N=C(\CO)c1ccc([N+](=O)[O-])cc1` registered an inhibition of 10%. The Activity entry in the data set on Mus musculus [6] and with Mus musculus [5] was “Non-toxic” throughout. In addition, the IC50 with Trypanosoma cruzi [3] (setting [8]) worked out at 37.7 µM.

On to `C/C(=N\NC(N)=S)c1cccc(N)c1`, for which the inhibition entry in data set [1] is “inactive”. In the data set with Trypanosoma cruzi [3] (setting [8]), the IC50 is greater than 480 µM.

For the compound `NC(=S)N/N=C(\CNC(=O)CCC(=O)O)c1ccc([N+](=O)[O-])cc1`, in data set [1], the inhibition was 50%. Moreover, the Activity entry in the data set with Mus musculus [6] and in the data set on Mus musculus [5] was “Non-toxic” each time. Further, the IC50 in the data set on Trypanosoma cruzi [3] (setting [8]) was 12 µM.

With `C/C(=N\NC(N)=S)c1ccc([N+](=O)[O-])c(N)c1`, the inhibition in data set [1] is 65%. The IC50 in the data set on Trypanosoma cruzi [3] (setting [8]) worked out at 239 µM.
